Calls of active or inactive are those of the source. No cut-off for these calls is given here.
Assays:
[1] = molecular target: T1, Protein cereblon/3-hydroxy-3-methylglutaryl-coenzyme A reductase (Homo sapiens) (UniProt P04035+Q96SW2); assay: Protac activity at human Flag-tagged CRBN/T7-tagged HMGCR expressed in Chinese hamster SRD15 cells transfected with HA-tagged ubiquitin assessed as increase in HMGCR immunoprecipitation 1 uM incubated for 16 hrs followed by atorvastatin addition addition and measured after 5 hrs in presence of MG132 by Western blot analysis; format: cell-based
T1 sequence (P04035 whole entry, looked up): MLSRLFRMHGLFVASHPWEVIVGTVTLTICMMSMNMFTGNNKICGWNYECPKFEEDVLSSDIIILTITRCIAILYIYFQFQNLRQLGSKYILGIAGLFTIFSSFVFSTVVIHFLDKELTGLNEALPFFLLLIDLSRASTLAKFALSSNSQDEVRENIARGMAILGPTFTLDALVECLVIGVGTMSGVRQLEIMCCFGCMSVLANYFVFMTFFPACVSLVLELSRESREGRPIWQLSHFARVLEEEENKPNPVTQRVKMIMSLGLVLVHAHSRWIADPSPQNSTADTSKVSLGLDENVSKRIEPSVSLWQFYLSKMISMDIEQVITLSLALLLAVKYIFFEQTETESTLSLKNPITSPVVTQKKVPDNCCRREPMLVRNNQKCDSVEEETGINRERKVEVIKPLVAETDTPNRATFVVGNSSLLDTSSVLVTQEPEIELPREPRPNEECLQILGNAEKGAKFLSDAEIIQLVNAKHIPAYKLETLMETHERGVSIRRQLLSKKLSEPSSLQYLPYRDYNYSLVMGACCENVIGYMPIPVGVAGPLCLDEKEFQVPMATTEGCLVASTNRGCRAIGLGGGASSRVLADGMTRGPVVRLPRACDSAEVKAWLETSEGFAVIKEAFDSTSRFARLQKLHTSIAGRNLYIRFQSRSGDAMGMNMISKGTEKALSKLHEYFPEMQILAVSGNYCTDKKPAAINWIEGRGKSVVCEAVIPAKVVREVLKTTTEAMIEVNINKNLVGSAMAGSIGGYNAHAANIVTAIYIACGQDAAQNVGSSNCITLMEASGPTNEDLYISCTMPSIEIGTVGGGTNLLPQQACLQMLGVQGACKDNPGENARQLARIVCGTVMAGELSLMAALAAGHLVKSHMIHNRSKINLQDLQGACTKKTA
T1 sequence (Q96SW2 whole entry, looked up): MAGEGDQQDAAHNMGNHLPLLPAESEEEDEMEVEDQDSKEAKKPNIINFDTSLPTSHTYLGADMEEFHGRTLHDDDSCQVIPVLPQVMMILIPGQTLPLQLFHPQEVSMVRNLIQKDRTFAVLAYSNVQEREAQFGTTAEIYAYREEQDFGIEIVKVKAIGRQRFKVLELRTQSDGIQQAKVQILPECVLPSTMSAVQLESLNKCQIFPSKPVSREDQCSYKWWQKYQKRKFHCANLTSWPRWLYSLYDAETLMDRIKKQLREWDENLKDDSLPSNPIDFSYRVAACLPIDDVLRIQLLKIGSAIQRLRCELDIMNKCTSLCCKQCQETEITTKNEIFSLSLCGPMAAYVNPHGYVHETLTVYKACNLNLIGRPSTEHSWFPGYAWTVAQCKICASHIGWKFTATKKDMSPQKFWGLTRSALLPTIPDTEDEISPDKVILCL

[2] = molecular target: T2, Sterol regulatory element-binding protein 2 (Mus musculus) (UniProt Q3U1N2); assay: Activation of SREBP2 pathway in mouse primary hepatocytes assessed as increase in HMGCR mRNA expression at 0.3 to 1 uM afer 16 hrs by quantitative real-time PCR analysis; format: cell-based
T2 sequence (whole entry): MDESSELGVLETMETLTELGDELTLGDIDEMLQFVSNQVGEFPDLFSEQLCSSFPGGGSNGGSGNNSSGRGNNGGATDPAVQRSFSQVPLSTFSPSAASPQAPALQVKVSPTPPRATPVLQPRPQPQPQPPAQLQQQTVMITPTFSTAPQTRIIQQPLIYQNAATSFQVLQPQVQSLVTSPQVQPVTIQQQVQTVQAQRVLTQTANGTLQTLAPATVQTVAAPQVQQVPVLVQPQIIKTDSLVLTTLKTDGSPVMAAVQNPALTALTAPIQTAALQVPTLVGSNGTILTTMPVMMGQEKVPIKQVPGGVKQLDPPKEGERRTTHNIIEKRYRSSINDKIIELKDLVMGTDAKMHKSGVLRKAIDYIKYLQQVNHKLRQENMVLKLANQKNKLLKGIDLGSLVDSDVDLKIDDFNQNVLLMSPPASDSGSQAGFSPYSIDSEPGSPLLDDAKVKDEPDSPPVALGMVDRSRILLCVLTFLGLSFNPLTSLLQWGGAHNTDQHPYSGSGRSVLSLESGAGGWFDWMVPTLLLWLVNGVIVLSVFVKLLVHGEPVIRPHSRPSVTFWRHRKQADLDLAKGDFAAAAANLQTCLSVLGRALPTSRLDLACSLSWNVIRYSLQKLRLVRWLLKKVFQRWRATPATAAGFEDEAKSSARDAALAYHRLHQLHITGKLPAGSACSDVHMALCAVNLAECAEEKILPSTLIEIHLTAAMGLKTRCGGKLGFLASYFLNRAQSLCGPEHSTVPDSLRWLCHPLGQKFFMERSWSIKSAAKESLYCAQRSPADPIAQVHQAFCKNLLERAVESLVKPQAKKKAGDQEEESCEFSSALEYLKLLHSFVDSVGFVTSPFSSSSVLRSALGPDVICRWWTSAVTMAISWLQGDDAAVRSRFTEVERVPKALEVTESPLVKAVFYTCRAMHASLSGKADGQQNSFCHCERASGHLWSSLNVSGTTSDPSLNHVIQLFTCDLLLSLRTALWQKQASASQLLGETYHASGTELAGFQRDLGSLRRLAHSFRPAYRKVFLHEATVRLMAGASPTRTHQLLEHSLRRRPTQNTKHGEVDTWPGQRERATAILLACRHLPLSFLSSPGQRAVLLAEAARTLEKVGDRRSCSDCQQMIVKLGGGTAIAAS

[3] = molecular target: T3, Protein cereblon/3-hydroxy-3-methylglutaryl-coenzyme A reductase (Cricetulus griseus) (UniProt P00347+G3H338); assay: Protac activity at CRBN/HMGCR in Insig-1/Insig-2 deficient Chinese hamster SRD15 cells assessed as HMGCR level at 1 uM after 16 hrs in presence of 1 uM pomalidomide by immunoblotting analysis (reference value: 1)
[4] = molecular target: T3, Protein cereblon/3-hydroxy-3-methylglutaryl-coenzyme A reductase (Cricetulus griseus); assay: Protac activity at CRBN/HMGCR in Insig-1/Insig-2 deficient Chinese hamster SRD15 cells assessed as increase in ubiquitination level of HMGCR at 1 uM incubated for 4 hrs in presence of MG132 by Western blot analysis
How it was run: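 SRD15 cells given DMSO or 1 μM degrader together with 10 μM MG132 for 4 h. Lysates probed by immunoblot with P4D1 anti-ubiquitin antibody for high-molecular-weight HMGCR smears.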

[5] = molecular target: T3, Protein cereblon/3-hydroxy-3-methylglutaryl-coenzyme A reductase (Cricetulus griseus); assay: Protac activity at CRBN/HMGCR in Insig-1/Insig-2 deficient Chinese hamster SRD15 cells assessed as HMGCR level at 1 uM after 16 hrs in presence of 1 uM P22A-Et by immunoblotting analysis (reference value: 1)
[6] = molecular target: T3, Protein cereblon/3-hydroxy-3-methylglutaryl-coenzyme A reductase (Cricetulus griseus); assay: Protac activity at CRBN/HMGCR in Insig-1/Insig-2 deficient Chinese hamster SRD15 cells assessed as HMGCR level at 1 uM after 16 hrs in presence of 0.1 uM atorvastatin by immunoblotting analysis (reference value: 1)
Target sequence in this assay (G3H338 1-445 partner): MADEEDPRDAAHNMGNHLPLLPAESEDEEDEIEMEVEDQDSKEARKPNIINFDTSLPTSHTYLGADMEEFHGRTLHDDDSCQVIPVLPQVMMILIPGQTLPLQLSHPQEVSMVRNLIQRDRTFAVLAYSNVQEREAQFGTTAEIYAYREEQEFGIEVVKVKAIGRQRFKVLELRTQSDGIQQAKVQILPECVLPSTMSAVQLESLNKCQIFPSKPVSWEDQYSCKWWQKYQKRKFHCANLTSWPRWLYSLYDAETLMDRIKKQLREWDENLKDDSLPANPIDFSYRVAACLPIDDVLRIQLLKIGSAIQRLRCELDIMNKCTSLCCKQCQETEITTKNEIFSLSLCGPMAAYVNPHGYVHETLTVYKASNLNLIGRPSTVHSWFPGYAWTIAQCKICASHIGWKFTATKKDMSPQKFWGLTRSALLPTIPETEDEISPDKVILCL
Target sequence in this assay (P00347 whole entry): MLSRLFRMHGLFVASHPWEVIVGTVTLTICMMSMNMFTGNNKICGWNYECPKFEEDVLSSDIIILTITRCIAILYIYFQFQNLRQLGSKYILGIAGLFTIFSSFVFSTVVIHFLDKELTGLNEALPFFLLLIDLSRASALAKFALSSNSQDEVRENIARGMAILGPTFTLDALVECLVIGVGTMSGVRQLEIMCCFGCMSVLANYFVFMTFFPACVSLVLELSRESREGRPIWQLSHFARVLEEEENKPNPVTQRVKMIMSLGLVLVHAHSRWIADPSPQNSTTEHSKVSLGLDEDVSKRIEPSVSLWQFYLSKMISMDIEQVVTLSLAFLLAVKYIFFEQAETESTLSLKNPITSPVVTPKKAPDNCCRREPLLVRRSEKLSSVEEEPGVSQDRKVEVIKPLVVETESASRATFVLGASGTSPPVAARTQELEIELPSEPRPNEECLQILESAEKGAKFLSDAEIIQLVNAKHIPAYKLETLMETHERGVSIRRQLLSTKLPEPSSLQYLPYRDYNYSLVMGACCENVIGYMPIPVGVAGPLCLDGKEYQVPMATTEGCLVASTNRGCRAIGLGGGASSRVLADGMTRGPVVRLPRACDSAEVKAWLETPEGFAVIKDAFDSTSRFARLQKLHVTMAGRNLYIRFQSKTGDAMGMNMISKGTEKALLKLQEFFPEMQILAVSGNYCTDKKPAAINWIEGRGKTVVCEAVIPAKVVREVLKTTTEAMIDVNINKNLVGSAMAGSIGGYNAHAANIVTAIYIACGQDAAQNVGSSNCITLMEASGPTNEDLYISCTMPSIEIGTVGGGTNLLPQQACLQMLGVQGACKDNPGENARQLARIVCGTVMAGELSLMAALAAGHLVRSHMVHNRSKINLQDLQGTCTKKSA

[7] = molecular target: T3, Protein cereblon/3-hydroxy-3-methylglutaryl-coenzyme A reductase (Cricetulus griseus); assay: Protac activity at CRBN/HMGCR in 5'-GGAAGUCGAAGACCAAGAU-3' siRNA transfected in Insig-1/Insig-2 deficient Chinese hamster SRD15 cells assessed as induction of HMGCR degradation at after 16 hrs by immunoblotting analysis
How it was run: (§1)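 SRD15 cells (Insig-1/Insig-2-deficient CHO-7) in Medium A with 5% FBS at 37 °C, 5% CO2; transfected with negative-control or Crbn-targeting siRNA duplexes for 48 h, then given 1 μM degrader for 16 h. HMGCR by SDS-PAGE immunoblot of RIPA lysates. Knockdown efficiency checked by qRT-PCR against hamster GAPDH, comparative CT method. n = 3 independent experiments.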
Target sequence in this assay (G3H338 1-445 partner): as the sequence (G3H338 1-445 partner) above
Target sequence in this assay (P00347 whole entry): as the sequence (P00347 whole entry) above

[8] = molecular target: T3, Protein cereblon/3-hydroxy-3-methylglutaryl-coenzyme A reductase (Cricetulus griseus); assay: Protac activity at CRBN/HMGCR in Insig-1/Insig-2 deficient Chinese hamster SRD15 cells assessed as HMGCR level at 0.3 uM after 16 hrs by immunoblotting analysis (reference value: 1)
How it was run: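 Dose-response in SRD15 cells in Medium A with 5% FBS, 16 h treatment, DMSO final 0.1% or lower. RIPA lysates immunoblotted for HMGCR. HMGCR densitometry normalized to actin, with the DMSO group set to 1. Three repeats. DC50 is taken from a dose-response fit of the semi-quantitative blots, mean of 3 independent experiments.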
Target sequence in this assay (G3H338 1-445 partner): as the sequence (G3H338 1-445 partner) above
Target sequence in this assay (P00347 whole entry): as the sequence (P00347 whole entry) above

[9] = molecular target: T3, Protein cereblon/3-hydroxy-3-methylglutaryl-coenzyme A reductase (Cricetulus griseus); assay: Protac activity at CRBN/HMGCR in 5'-CCAGAAACUGAAGAUGAAA-3' siRNA transfected in Insig-1/Insig-2 deficient Chinese hamster SRD15 cells assessed as induction of HMGCR degradation at 1 uM after 16 hrs by immunoblotting analysis; how it was run: as §1
[10] = molecular target: T1, Protein cereblon/3-hydroxy-3-methylglutaryl-coenzyme A reductase (Homo sapiens); assay: Protac activity at human Flag-tagged CRBN/Myc-tagged HMGCR expressed in HEK293T cells assessed as induction of HMGCR immunoprecipitation at 1 uM preincubated for 16 hrs followed by MG132 addition addition and measured after 5 hrs in presence of MG132 by Western blot analysis; format: cell-based; settings: HEK-293T
[11] = molecular target: T3, Protein cereblon/3-hydroxy-3-methylglutaryl-coenzyme A reductase (Cricetulus griseus); assay: Protac activity at CRBN/HMGCR in Insig-1/Insig-2 deficient Chinese hamster SRD15 cells assessed as HMGCR level at 1 uM after 16 hrs in presence of 10 uM pomalidomide by immunoblotting analysis (reference value: 1)
Target sequence in this assay (G3H338 1-445 partner): as the sequence (G3H338 1-445 partner) above
Target sequence in this assay (P00347 whole entry): as the sequence (P00347 whole entry) above

[12] = molecular target: T3, Protein cereblon/3-hydroxy-3-methylglutaryl-coenzyme A reductase (Cricetulus griseus); assay: Protac activity at CRBN/HMGCR in Insig-1/Insig-2 deficient Chinese hamster SRD15 cells assessed as induction of HMGCR degradation at 1 uM preincubated for 16 hrs followed by addition of neddylation inhibitor MLN4924 and further incubated for 3 hrs by Western blot analysis
How it was run: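 SRD15 cells treated with 1 μM degrader for 16 h, then for 3 h with 10 μM MG132 or with MLN-4924 at the indicated concentrations. HMGCR by immunoblot.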
Target sequence in this assay (G3H338 1-445 partner): as the sequence (G3H338 1-445 partner) above
Target sequence in this assay (P00347 whole entry): as the sequence (P00347 whole entry) above

CC(C)c1c(C(=O)Nc2ccccc2)c(-c2cccc(OCCCc3cn(CCOCCOCCOCCOCCNc4cccc5c4C(=O)N(C4CCC(=O)NC4=O)C5=O)nn3)c2)c(-c2ccc(F)cc2)n1CC[C@@H](O)C[C@@H](O)CC(=O)O (some centres not stated)
Activity [1]: inactive | Activity [2]: Active | fold change (FC) [3]: 1 | Activity [4]: Active | fold change (FC) [5]: 1.1 | fold change (FC) [6]: 0.9 | Activity [7]: inactive | fold change (FC) [8]: 0.4 | Activity [9]: inactive | Activity [10]: Active | fold change (FC) [11]: 1 | Activity [12]: inactive
